Consider three compounds from paper PMC11231753 (Biofilm, 2024).

The test system of one test is C. violaceum 6267. The test is described as follows: MIC by broth microdilution against C. violaceum 6267. The test is classed as cell-based, Chromobacterium violaceum. The method in brief:
(§1)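 Strains maintained in LB (1 % peptone, 0.5 % yeast extract, 0.5 % NaCl). Broth microdilution in 96-well plates: 10⁶ CFU/mL exposed to serial two-fold dilutions of the test extract, overnight at 37 °C. MIC taken as the lowest concentration inhibiting growth. Amoxicillin-clavulanate and imipenem served as positive controls. Run in triplicate.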
On the technique in general: Broth dilution looks for growth in wells or tubes with falling amounts of substance.

Test [1] has as its system violacein production by C. violaceum 6267. The test is described as follows: Quantitative anti-QS assay: inhibition of violacein production in 96 well plates. The test is classed as cell-based, Chromobacterium violaceum.
For the next test, the system named is P. aeruginosa PAO1. Put plainly: MIC by broth microdilution against P. aeruginosa PAO1. Format: cell-based, Pseudomonas aeruginosa. In short, it runs like this:
as §1

The test system of test [2] is P. aeruginosa PAO1 biofilm formation. Put plainly: Inhibition of biofilm formation. The test is classed as cell-based, Pseudomonas aeruginosa. The conditions noted are these: comparison of Fig. 5A, concentration not given. The method in brief:
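Biofilm grown in LB broth with 10⁵ CFU/mL PAO1 and serial dilutions of the test extract (7.81–500 μg/mL) at 37 °C overnight. Amoxicillin-clavulanate (3.9–250 μg/mL) and imipenem (0.015–0.97 μg/mL) served as reference antibiotics. Biomass was stained with crystal violet and read at 600 nm to give percent inhibition. Biofilm cells were also viewed by inverted microscope. Run in triplicate; mean ± standard deviation.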

For the next test, the system named is P. aeruginosa. The conditions noted are these: cited from earlier work.
Test [3] has as its system Klebsiella pneumoniae, Proteus mirabilis, Pseudomonas aeruginosa, and Shigella flexineri. The conditions noted are these: cited from earlier work.

Each structure is given as a SMILES string. In brackets after ≈: the same amount, converted by molar mass.

The term MIC denotes the lowest concentration that inhibits growth of the organism. For `O=C/C=C/c1ccccc1` [Cinnamaldehyde], the MIC in the test with C. violaceum 6267 (Chromobacterium violaceum, 6267, read-out: MIC C. violaceum) came out at 31.2 µg/mL (≈ 236 µM). Besides, the “MIC C. violaceum” value against C. violaceum 6267 (broth microdilution) was 31.25 µg/mL (≈ 236 µM). Also, in test [1] (C. violaceum 6267), the “Anti-QS activity (concentration inhibiting violacein production)” value stood at 7.81 µg/mL. Moreover, the “percentage of inhibition (violacein production)” value in test [1] (at the anti-QS concentration printed beside the value) was determined as 87.8 ± 2.32%. The “Inhibition of violacein production” value in test [1] (½ MIC (n-BuOH fraction 125 μg/mL; ethanolic extract 250 μg/mL)) is listed as 93.4%.
For `C[C@@H](O)[C@H]1C(=O)N2C(C(=O)O)=C(SCCN=CN)C[C@H]12` [Imipenem, imipenem], in the test with P. aeruginosa PAO1 (Pseudomonas aeruginosa, PAO1, read-out: MIC P. aeruginosa PAO1), the MIC was determined as 31.2 µg/mL (≈ 104 µM). Also, the “MIC P. aeruginosa PAO1” value against P. aeruginosa PAO1 (broth microdilution, overnight 37 °C) is 31.25 µg/mL (≈ 104 µM). Also, in test [2], the “Antibiofilm effect, percentage of inhibition” value worked out at 47.24%.
Turning to `O=c1c(O)c(-c2cc(O)c(O)c(O)c2)oc2cc(O)cc(O)c12` [myricetin], the “MIC against P. aeruginosa ATCC 27853” value in the test on P. aeruginosa is 256 µg/mL (≈ 804 µM). Also, the “Concentration inhibiting bacterial growth of various Gram-negative bacteria” value in test [3] was 30 µg/mL.
